# ChEMBL document CHEMBL3526104 (Drug Metab Dispos, 2011)
# How the values were obtained:
# [1] = Lipophilicity, log P of the compound; assay type: physicochemical; conditions: octanol/water
# [2] = AUC (0 to t) in healthy human at 150 mg, po administered as single dose; assay type: ADME, organism-based; set-up: dosed compound name Casopitant; conditions: plasma
# Homo sapiens [3] = experiment: AUC in healthy human assessed as fold change at 100 mg, po in presence of 400 mg ketoconazole; assay type: ADME, organism-based, Plasma; set-up: dosed compound name Casopitant; conditions: in vivo
# Summary of the method: (§1)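 Open-label study, healthy subjects (n=12 enrolled; 13 per treatment in table): single oral 100 mg dose given alone on Day 1, then with oral ketoconazole 400 mg once daily for 7 days, co-dosed on Day 4 of ketoconazole. Plasma parent drug measured by validated HPLC-MS/MS at selected time points; ratios from geometric means of AUC(0-t) and Cmax, 90% CI.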
# Homo sapiens [4] = experiment: Cmax in healthy human assessed as fold change at 150 mg, po in presence of 600 mg rifampin; assay type: ADME, organism-based; set-up: dosed compound name Casopitant; conditions: in vivo
# Summary of the method: (§2)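 Open-label study, 12 healthy subjects: single oral 150 mg dose alone on Day 1, then with oral rifampin 600 mg once daily (study Days 9-17), co-dosed on Day 16. Plasma parent drug measured by validated HPLC-MS/MS at selected time points; fold change from geometric means of AUC(0-t) and Cmax, 90% CI.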
# [5] = Tmax in healthy human at 150 mg, po administered as single dose on day 8 and cotreated with rifampin at 600 mg, po qd on day 1 to 9; assay type: ADME, organism-based; set-up: dosed compound name Casopitant; conditions: in vivo
# [6] = Tmax in healthy human at 100 mg, po administered as single dose on day 4 and cotreated with ketoconazole at 400 mg, po qd on day 1 to 7; assay type: ADME, organism-based; set-up: dosed compound name Casopitant; conditions: in vivo
# [7] = Cmax in healthy human at 150 mg, po administered as single dose on day 8 and cotreated with rifampin at 600 mg, po qd on day 1 to 9; assay type: ADME, organism-based; conditions: in vivo
# [8] = Cmax in healthy human at 150 mg, po administered as single dose; assay type: ADME, organism-based; conditions: in vivo
# [9] = Cmax in healthy human at 100 mg, po administered as single dose on day 4 and cotreated with ketoconazole at 400 mg, po qd on day 1 to 7; assay type: ADME, organism-based; conditions: in vivo
# [10] = Volume of distribution at steady state in human; assay type: ADME, organism-based; set-up: dosed compound name Casopitant; conditions: in vivo, read-out: Vdss
# [11] = Half life in healthy human at 150 mg, po administered as single dose; assay type: ADME, organism-based; set-up: dosed compound name Casopitant; conditions: in vivo
# [12] = Unbound fraction in human gut; assay type: ADME, tissue-based; set-up: dosed compound name Casopitant
# [13] = AUC (0 to t) in healthy human at 150 mg, po administered as single dose on day 8 and cotreated with rifampin at 600 mg, po qd on day 1 to 9; assay type: ADME, organism-based; set-up: dosed compound name Casopitant; conditions: plasma
# CYP3A4 = CYP3A4 (Homo sapiens, UniProt P08684); experiment: Metabolism dependent inactivation of CYP3A4 in human liver microsomes pretreated with compound in presence of midazolam substrate and NADPH by HPLC-MS/MS method relative to untreated control; conditions: probe midazolam
# Chain of CYP3A4 (P08684 whole entry): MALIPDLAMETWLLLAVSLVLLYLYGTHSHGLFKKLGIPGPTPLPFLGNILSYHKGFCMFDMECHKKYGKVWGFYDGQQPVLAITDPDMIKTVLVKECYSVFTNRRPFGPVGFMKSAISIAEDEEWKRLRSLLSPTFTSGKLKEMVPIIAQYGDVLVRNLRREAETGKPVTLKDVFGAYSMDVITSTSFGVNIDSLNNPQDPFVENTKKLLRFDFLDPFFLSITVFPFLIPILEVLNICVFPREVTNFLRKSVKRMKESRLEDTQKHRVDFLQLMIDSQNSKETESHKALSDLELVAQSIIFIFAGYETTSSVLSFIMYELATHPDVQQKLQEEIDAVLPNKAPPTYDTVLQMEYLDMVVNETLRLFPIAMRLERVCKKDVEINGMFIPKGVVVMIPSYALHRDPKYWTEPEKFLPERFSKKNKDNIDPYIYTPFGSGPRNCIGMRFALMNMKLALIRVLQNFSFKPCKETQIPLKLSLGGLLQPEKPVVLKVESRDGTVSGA
# [14] = Dissociation constant, pKa of the compound; assay type: physicochemical
# [15] = Unbound fraction in human plasma; assay type: ADME, cell-free
# Liver microsome = experiment: Intrinsic clearance in human liver microsomes assessed per mg protein; assay type: ADME
# Summary of the method: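 CLint derived from Km and Vmax of GSK525060 formation in human liver microsomes. […] Metabolite measured by HPLC-MS/MS; Michaelis-Menten fit by non-linear regression.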
# Cytochrome P450 3A4 [16] = molecular target: T1, Cytochrome P450 3A4 (Homo sapiens, UniProt P08684); experiment: Drug metabolism assessed as human recombinant CYP3A4-mediated GSK525060 formation at 10 uM after 30 mins by HPLC-MS/MS method; assay type: ADME; conditions: recombinant enzyme, 0.5 h
# T1 sequence (P08684 whole entry): as above
# Summary of the method: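 Recombinant human CYP3A4 in 50 mM phosphate buffer, pH 7.4, with an NADPH-generating system. […] GSK525060 formation quantified by HPLC-MS/MS.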
# [17] = Half life in healthy human at 150 mg, po administered as single dose on day 8 and cotreated with rifampin at 600 mg, po qd on day 1 to 9; assay type: ADME, organism-based; set-up: dosed compound name Casopitant; conditions: in vivo
# [18] = AUC (0 to t) in healthy human at 100 mg, po administered as single dose; assay type: ADME, organism-based; set-up: dosed compound name Casopitant; conditions: plasma
# [19] = Tmax in healthy human at 150 mg, po administered as single dose; assay type: ADME, organism-based; set-up: dosed compound name Casopitant; conditions: in vivo
# Cytochrome P450 3A4 [20] = molecular target: T1, Cytochrome P450 3A4; experiment: Fraction of drug metabolized assessed as human CYP3A4-mediated drug metabolism; assay type: ADME; conditions: recombinant enzyme
# [21] = Tmax in healthy human at 100 mg, po administered as single dose; assay type: ADME, organism-based; set-up: dosed compound name Casopitant; conditions: in vivo
# Homo sapiens [22] = experiment: Cmax in healthy human assessed as fold change at 100 mg, po in presence of 400 mg ketoconazole; assay type: ADME, organism-based; set-up: dosed compound name Casopitant; conditions: in vivo; summary of the method: as §1
# [23] = AUC (0 to t) in healthy human at 100 mg, po administered as single dose on day 4 and cotreated with ketoconazole at 400 mg, po qd on day 1 to 7; assay type: ADME, organism-based; set-up: dosed compound name Casopitant; conditions: plasma
# Cytochrome P450 3A4 [24] = molecular target: T1, Cytochrome P450 3A4; experiment: Drug metabolism in human liver microsomes assessed as CYP3A4-mediated GSK525060 formation at 5 to 20 uM up to 30 mins by HPLC-MS/MS method; assay type: ADME; conditions: 0.5 h
# Summary of the method: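 Pooled human liver microsomes in 50 mM phosphate buffer, pH 7.4, with an NADPH-generating system. […] GSK525060 measured by HPLC-MS/MS.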
# Homo sapiens [25] = experiment: AUC in healthy human assessed as fold change at 150 mg, po in presence of 600 mg rifampin; assay type: ADME, organism-based, Plasma; set-up: dosed compound name Casopitant; conditions: in vivo; summary of the method: as §2
# [26] = Cmax in healthy human at 100 mg, po administered as single dose; assay type: ADME, organism-based; conditions: in vivo
# Homo sapiens [27] = experiment: AUC (0 to infinity) in healthy human assessed as fold change in presence of casopitant 120 mg, po once daily administered for 3 days; assay type: ADME, organism-based, Plasma; conditions: in vivo, 72 h
# Homo sapiens [28] = experiment: AUC (0 to infinity) in healthy human assessed as fold change in presence of casopitant 30 mg, po once daily administered for 14 days; assay type: ADME, organism-based, Plasma; conditions: in vivo, 336 h
# Homo sapiens [29] = experiment: AUC (0 to infinity) in healthy human assessed as fold change in presence of casopitant 120 mg, po once daily administered for 14 days; assay type: ADME, organism-based, Plasma; conditions: in vivo, 336 h
# Homo sapiens [30] = experiment: AUC (0 to infinity) in healthy human assessed as fold change in presence of casopitant 30 mg, po once daily administered for 3 days; assay type: ADME, organism-based, Plasma; conditions: in vivo, 72 h
smiles,measurement,setting,value
CC(=O)N1CCN([C@H]2CCN(C(=O)N(C)[C@H](C)c3cc(C(F)(F)F)cc(C(F)(F)F)c3)[C@@H](c3ccc(F)cc3C)C2)CC1 [CASOPITANT],logP,[1],5.6
same,AUC(0-t),[2],6570 ng·h/mL
same,fold change (FC),Homo sapiens [3],12.1
same,fold change (FC),Homo sapiens [4],0.11
same,Tmax,[5],1 h
same,Tmax,[6],2 h
same,Cmax,[7],93.2 ng/mL
same,Cmax,[8],847 ng/mL
same,Cmax,[9],1250 ng/mL
same,Vd,[10],2.58 L/kg
same,half-life,[11],19.2 h
same,fraction unbound,[12],1
same,AUC(0-t),[13],273 ng·h/mL
same,KI,CYP3A4,3.1 µM
same,pKa,[14],6.3
same,fraction unbound,[15],0.005
same,CLint,Liver microsome,25 µL/min/mg
same,Drug metabolism,Cytochrome P450 3A4 [16],metabolite_detected
same,half-life,[17],6.45 h
same,AUC(0-t),[18],2590 ng·h/mL
same,Tmax,[19],1.25 h
same,Fm,Cytochrome P450 3A4 [20],1
same,Tmax,[21],1 h
same,fold change (FC),Homo sapiens [22],2.71
same,AUC(0-t),[23],31200 ng·h/mL
same,Drug metabolism,Cytochrome P450 3A4 [24],metabolite_detected
same,fold change (FC),Homo sapiens [25],0.04
same,Cmax,[26],457 ng/mL
COC(=O)C1=C(C)NC(C)=C(C(=O)OC)C1c1ccccc1[N+](=O)[O-] [NIFEDIPINE],fold change (FC),Homo sapiens [27],1.77
same,fold change (FC),Homo sapiens [28],1.61
same,fold change (FC),Homo sapiens [29],1.42
same,fold change (FC),Homo sapiens [30],1.56
Cc1ncc2n1-c1ccc(Cl)cc1C(c1ccccc1F)=NC2 [MIDAZOLAM],fold change (FC),Homo sapiens [27],2.67
same,fold change (FC),Homo sapiens [28],1.76
same,fold change (FC),Homo sapiens [29],3.49
same,fold change (FC),Homo sapiens [30],2.02
